Compounds with a hit are over-represented: about 3.9% of the library has one in this group of screens.
Gli-Sufu antag: antagonists of Gli-Sufu signaling | Sufu-KO-LIGHT fibroblasts, Gli luciferase reporter luminescence | inhibition, % at 5 µM | 340,000 compounds, 0.74% hits;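 active = inhibition above about 55%, limit read from the data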;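 note: 0% = DMSO-treated cells and 100% = wells with medium but no cells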
CHOP UPR activ: activators of apoptotic arm of unfolded protein response (CHOP). activation, % at 10 µM. CHO-CHOP luciferase reporter, UPR activation, luminescence; percent of tunicamycin response over DMSO baseline. 330,000 compounds, 0.34% hits;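 active = at 10 µM dose, activation of 40% or more, normalized to positive control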;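 note: 100% = tunicamycin at 10 µg/mL and 0% = DMSO alone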
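System: CHO CHOP reporter cells. Amount: 500 cells per well. Buffer or medium: F12 medium, 10% FBS. Compound dosing: one dose, 10 µM in 0.5% DMSO. Incubation: 6 h compound exposure at 37 °C after overnight seeding. Technique: Steady-Glo luciferase luminescence. Benchmarks: tunicamycin and DMSO controls.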
Jurkat NFkB inh: inhibitors of the PMA/ionomycin-induced NF-kB reporter in Jurkat cells | PMA/ionomycin-induced NF-kB luciferase reporter, luminescence | inhibition, % at 4 µM | 330,000 compounds, 0.53% hits | AID 435003; in the data active = inhibition above about 50%
CHOP inhibitor: inhibitors of CHOP induction in ER stress response. AID 2732. inhibition, % at 10 µM. 220,000 compounds, 3.8% hits. CHO-K1 CHOP-promoter luciferase, tunicamycin-induced, 15-18 h;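 active = compounds that reduced the stress-induced luciferase reporter signal by more than about 70% of percent inhibition, limit read from the data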;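 note: 0% = tunicamycin plus vehicle and 100% = wells without tunicamycin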
UPR XBP1 act: activators of adaptive arm of unfolded protein response (XBP1) | CHO-XBP1 luciferase reporter, IRE1-XBP1 UPR activation, luminescence; percent of tunicamycin response, DMSO as zero | activation, % at 20 µM | 330,000 compounds, 0.33% hits | AID 463104;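 active = versus positive control, 20 µM dose yields 30% or more activation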;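 note: 100% = tunicamycin at 10 µg/mL and 0% = DMSO only wells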
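Material: CHO cell line with stable XBP1 luciferase reporter; schedule: 16-18 h cell attachment at 37 °C, then 6 h compound exposure; signal: glow luminescence from Steady-Glo reagent; medium: serum-containing F12 medium, 10% FBS; benchmarks: tunicamycin 10 µg/mL and vehicle-only wells; read-out: percent activation relative to tunicamycin reference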
697 NFkB inh: inhibitors of the PMA/ionomycin-induced NF-kB reporter in 697 B cells | 697 B-cell NF-kB luciferase reporter, 16 h | inhibition, % at 4 µM | 330,000 compounds, 0.33% hits | AID 435022; in the data active = inhibition above about 35%
CHOP inh conf: confirmation of CHOP induction inhibitors; shares compounds with CHOP inhibitor; CHO-CHOP promoter luciferase reporter, tunicamycin-induced, luminescence; inhibition, % at 10 µM; 2,100 compounds, 45% hits; AID 504437;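 active = mean of three repeat readings of reporter signal inhibition above a set limit, cut at about 70% in these data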;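 note: 0% = tunicamycin plus vehicle and 100% = wells lacking tunicamycin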
* marks the source's active call; other numbers are inactive results; x = not tested or not shown.

SMILES	Gli-Sufu antag	CHOP UPR activ	Jurkat NFkB inh	CHOP inhibitor	UPR XBP1 act	697 NFkB inh	CHOP inh conf
CC(OC(=O)CNC(=O)c1ccc(Cl)c(Cl)c1)C(=O)N1CCOCC1 (configuration not stated)	-12.3	0.6	-2.5	x	-2.8	1.0	x
COCCNC(=O)c1cccc(OC2CCN(Cc3ccc(C(C)C)cc3)CC2)c1	34.4	-3.3	22.6	x	0.1	-7.5	x
CCC(C(=O)NC1CCCCC1)n1c2ccccc2c2nc(=O)cc(C)n21 (configuration not stated)	-8.9	2.0	-2.1	x	-3.9	-8.1	x
CCOc1ccc(/C=N/NC(=O)Cc2csc(Nc3cccc(C(F)(F)F)c3)n2)cc1	-2.9	-0.5	5.7	106.2*	-2.8	-16.0	31.8
O=C(COC(=O)c1n[nH]c(=O)c2ccccc12)c1ccc(Br)cc1	6.1	1.3	14.8	103.8*	-1.6	27.8	-70.2
N#C/C(=C/c1ccc(N2CCCCCC2)o1)c1cccc(F)c1	-18.6	12.5	-0.8	104.0*	2.5	-12.4	27.5
COc1ccc(/C=C2/C(=O)ON=C2c2ccccc2)cc1OC	-3.8	5.1	5.3	105.2*	2.4	8.6	103.8*
CC(C)Oc1ccc(C(CC(=O)O)Cc2ccccc2)cc1 (configuration not stated)	8.0	1.5	-0.3	x	1.5	6.1	x
CCc1ccc(C2NC(=S)NC3=C2C(=O)N(c2ccccc2OC)C(c2ccc(CC)cc2)N3)cc1 (configuration not stated)	-17.3	3.2	3.5	45.3	4.9	17.2	x
CCNc1nc(Oc2c(Cl)cccc2Cl)cc(C(F)(F)F)n1	2.9	-0.5	2.3	97.5*	-0.8	-24.8	101.5*
CCOc1ccccc1N1CCN(C(=O)c2cccs2)CC1	8.0	0.5	-0.7	x	-2.6	-9.2	x
Cc1ccc(NC(=O)NC(=O)CN2C(=O)NC3(CCCCCCC3)C2=O)c(C)c1	-0.1	-1.0	-13.0	105.0*	3.1	-3.0	90.9*
c1ccc2c(-c3c[nH]c4ccccc34)c3ccccc3nc2c1	1.0	-1.2	3.9	98.3*	1.0	1.8	-17.5
Cc1cccc(/C=N\NC(=O)c2ccc(Cl)cc2)c1O	36.2	7.2	-12.7	98.0*	2.0	-185.7	16.7
CC1CCCC(NC(=O)c2cccc(S(=O)(=O)N3CCN(c4ccccc4)CC3)c2)C1C (configuration not stated)	43.1	1.1	14.7	x	2.0	-38.2	x
CN1c2ccccc2C(C)(C)C12C=Nc1c(ccc3ccccc13)O2 (configuration not stated)	-10.9	6.0	-50.2	-26.9	-2.5	-145.7	x
CC(=O)Nc1ccccc1Sc1ccccc1	0.4	-0.8	4.2	24.4	-1.1	17.0	x
Cc1ccc2c(c1)c(=O)c1c3n2CCN(C(=O)CCl)C3CC1 (configuration not stated)	-0.1	2.4	7.8	x	1.1	19.4	18.7
CCCCNC(=O)C(CC)(ONc1ccccc1C(F)(F)F)c1ccccc1OC (configuration not stated)	-1.4	-0.9	3.7	x	-0.9	19.6	x
O=C(COc1ccc2c(c1)oc(=O)c1ccccc12)NC(Cc1ccc(Cl)cc1)C(=O)O (configuration not stated)	-13.4	0.6	-7.9	x	2.1	-8.7	x
CC1=CC(C)(C)N(C(=O)c2ccc(F)cc2)c2cc3c(cc21)OCO3	25.5	-3.9	-3.4	98.0*	8.8	19.6	71.1*
COCCN(CC(=O)Nc1ccccc1C(F)(F)F)C(=O)/C=C/c1cc(Cl)c2c(c1)OCCO2	3.6	x	x	x	x	x	x
CCN(CC)CCOc1ccc(/C(=C(/Cl)c2ccccc2)c2ccccc2)cc1	-5.8	1.9	-7.4	98.6*	-0.2	-9.3	7.3
Cc1ccc(C2CC2c2n[nH]c(=S)n2-c2ccc(Cl)cc2)cc1 (configuration not stated)	1.3	-0.5	-3.4	105.5*	0.5	-7.7	-2.1
CCC(=O)Nc1ccc(C(=O)COC(=O)c2sc(C)nc2C)cc1	-17.1	-1.7	18.2	x	-1.8	11.6	x
Cc1csc(NC(=O)CSc2nnc3c4ccccc4nc(C(C)(C)C)n23)n1	-0.4	0.2	47.1	105.4*	-2.5	-49.3	124.8*
COc1ccc(C(C[N+](=O)[O-])c2c(-c3ccccc3)cc3ccccn23)cc1 (configuration not stated)	-4.3	14.1	8.3	5.1	-3.9	-13.2	x
